Test results from article PMC6850587 (Neurogastroenterology and Motility, 2019).

Experiments:
[1] = molecular target: T1, rat recombinant κ-opioid receptor (Rattus norvegicus, UniProt P34975); assay: […]-GTPγS binding functional assay; format: biochemical; settings: antagonist mode, against agonist
[2] = molecular target: T2, recombinant human μ-opioid receptor (Homo sapiens, UniProt P35372); assay: […]-GTPγS binding functional assay; format: biochemical
[3] = molecular target: T2, recombinant human μ-opioid receptor; assay: radioligand displacement, [3H]-DAMGO; format: binding
[4] = molecular target: T3, recombinant human κ-opioid receptor (Homo sapiens, UniProt P41145); assay: radioligand displacement, [3H]-U-69, […]; format: binding
[5] = molecular target: T1, rat recombinant κ-opioid receptor; assay: […]-GTPγS binding functional assay; format: biochemical
[6] = molecular target: T4, rat recombinant μ-opioid receptor (Rattus norvegicus, UniProt P33535); assay: […]-GTPγS binding functional assay; format: biochemical
[7] = molecular target: T5, rat recombinant δ-opioid receptor (Rattus norvegicus, UniProt P33533); assay: radioligand displacement, [3H]-DADLE; format: binding
Method in brief: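 δ-Opioid receptor sites labelled with [³H]-DADLE and displaced by test compound. The IC₅₀ is the concentration inhibiting 50% of specific binding. Ki = IC₅₀/(1 + L/Kd), where L is the radioligand concentration and the radioligand Kd comes from Scatchard plot analysis. Duplicate measurements in two or three independent experiments; data where fitting failed were excluded.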

[8] = molecular target: T6, recombinant human δ-opioid receptor (Homo sapiens, UniProt P41143); assay: […]-GTPγS binding functional assay; format: biochemical
[9] = molecular target: T3, recombinant human κ-opioid receptor; assay: […]-GTPγS binding functional assay; format: biochemical
[10] = molecular target: T1, rat recombinant κ-opioid receptor; assay: […]-GTPγS binding functional assay; format: biochemical; remark: listed apart in the source
[11] = molecular target: T4, rat recombinant μ-opioid receptor; assay: radioligand displacement, [3H]-DAMGO; format: binding
[12] = molecular target: T5, rat recombinant δ-opioid receptor; assay: […]-GTPγS binding functional assay; format: biochemical
[13] = molecular target: T4, rat recombinant μ-opioid receptor; assay: […]-GTPγS binding functional assay; format: biochemical; settings: antagonist mode, against agonist
[14] = molecular target: T6, recombinant human δ-opioid receptor; assay: […]-GTPγS binding functional assay; format: biochemical; settings: antagonist mode, against agonist
[15] = molecular target: T3, recombinant human κ-opioid receptor; assay: […]-GTPγS binding functional assay; format: biochemical; settings: antagonist mode, against agonist
[16] = molecular target: T6, recombinant human δ-opioid receptor; assay: radioligand displacement, [3H]-DADLE; format: binding
[17] = molecular target: T5, rat recombinant δ-opioid receptor; assay: […]-GTPγS binding functional assay; format: biochemical; settings: antagonist mode, against agonist
[18] = molecular target: T2, recombinant human μ-opioid receptor; assay: […]-GTPγS binding functional assay; format: biochemical; settings: antagonist mode, against agonist

T6 sequence (P41143 whole entry): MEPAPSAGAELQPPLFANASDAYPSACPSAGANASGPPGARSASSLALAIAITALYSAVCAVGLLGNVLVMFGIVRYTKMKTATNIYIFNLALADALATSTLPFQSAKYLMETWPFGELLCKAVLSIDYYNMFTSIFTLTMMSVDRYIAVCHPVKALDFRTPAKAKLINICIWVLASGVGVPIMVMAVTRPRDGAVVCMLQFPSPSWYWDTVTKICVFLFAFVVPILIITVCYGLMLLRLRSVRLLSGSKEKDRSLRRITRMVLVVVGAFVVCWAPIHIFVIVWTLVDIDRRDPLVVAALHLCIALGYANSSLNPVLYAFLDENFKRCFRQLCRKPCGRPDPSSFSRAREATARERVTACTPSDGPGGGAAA
T2 sequence (P35372 whole entry): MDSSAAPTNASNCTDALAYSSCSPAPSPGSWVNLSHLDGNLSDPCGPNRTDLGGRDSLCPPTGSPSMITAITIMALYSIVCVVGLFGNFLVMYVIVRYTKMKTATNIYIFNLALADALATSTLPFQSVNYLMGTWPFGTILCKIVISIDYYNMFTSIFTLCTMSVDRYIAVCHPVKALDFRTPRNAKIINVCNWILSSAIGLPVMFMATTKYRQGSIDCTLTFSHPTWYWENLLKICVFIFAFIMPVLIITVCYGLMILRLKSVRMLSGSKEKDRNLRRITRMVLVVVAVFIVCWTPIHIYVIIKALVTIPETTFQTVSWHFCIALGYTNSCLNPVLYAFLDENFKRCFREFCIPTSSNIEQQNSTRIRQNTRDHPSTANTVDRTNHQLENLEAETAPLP
T5 sequence (P33533 whole entry): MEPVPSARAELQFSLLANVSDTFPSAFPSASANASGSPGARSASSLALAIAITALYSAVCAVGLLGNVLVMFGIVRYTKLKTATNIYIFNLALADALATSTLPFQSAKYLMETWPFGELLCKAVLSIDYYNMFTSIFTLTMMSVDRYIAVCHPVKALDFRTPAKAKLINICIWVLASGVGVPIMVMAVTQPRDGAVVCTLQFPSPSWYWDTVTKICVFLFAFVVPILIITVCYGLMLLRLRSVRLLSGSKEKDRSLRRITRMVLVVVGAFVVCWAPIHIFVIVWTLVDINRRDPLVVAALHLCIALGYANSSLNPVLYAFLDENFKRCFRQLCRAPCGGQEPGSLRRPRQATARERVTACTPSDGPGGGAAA
T1 sequence (P34975 whole entry): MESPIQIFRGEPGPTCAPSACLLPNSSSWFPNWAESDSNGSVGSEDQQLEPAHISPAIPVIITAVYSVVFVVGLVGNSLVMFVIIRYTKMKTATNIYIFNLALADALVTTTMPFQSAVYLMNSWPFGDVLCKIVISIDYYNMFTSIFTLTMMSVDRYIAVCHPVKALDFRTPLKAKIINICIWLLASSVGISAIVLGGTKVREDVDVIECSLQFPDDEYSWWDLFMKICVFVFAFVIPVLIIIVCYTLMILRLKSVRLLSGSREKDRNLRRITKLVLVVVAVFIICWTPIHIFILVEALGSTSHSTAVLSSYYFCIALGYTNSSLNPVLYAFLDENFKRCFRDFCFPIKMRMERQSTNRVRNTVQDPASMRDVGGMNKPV
T3 sequence (P41145 whole entry): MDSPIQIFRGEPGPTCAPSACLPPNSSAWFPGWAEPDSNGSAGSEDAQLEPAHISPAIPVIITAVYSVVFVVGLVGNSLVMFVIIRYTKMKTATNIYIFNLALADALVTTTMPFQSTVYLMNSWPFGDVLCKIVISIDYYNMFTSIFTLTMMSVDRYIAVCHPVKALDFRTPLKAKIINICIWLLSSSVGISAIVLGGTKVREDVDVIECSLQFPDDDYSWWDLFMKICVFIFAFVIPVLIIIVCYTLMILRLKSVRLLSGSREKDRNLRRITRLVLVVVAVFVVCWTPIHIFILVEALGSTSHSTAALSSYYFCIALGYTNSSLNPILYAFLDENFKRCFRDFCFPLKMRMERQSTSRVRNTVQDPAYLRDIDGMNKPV
T4 sequence (P33535 whole entry): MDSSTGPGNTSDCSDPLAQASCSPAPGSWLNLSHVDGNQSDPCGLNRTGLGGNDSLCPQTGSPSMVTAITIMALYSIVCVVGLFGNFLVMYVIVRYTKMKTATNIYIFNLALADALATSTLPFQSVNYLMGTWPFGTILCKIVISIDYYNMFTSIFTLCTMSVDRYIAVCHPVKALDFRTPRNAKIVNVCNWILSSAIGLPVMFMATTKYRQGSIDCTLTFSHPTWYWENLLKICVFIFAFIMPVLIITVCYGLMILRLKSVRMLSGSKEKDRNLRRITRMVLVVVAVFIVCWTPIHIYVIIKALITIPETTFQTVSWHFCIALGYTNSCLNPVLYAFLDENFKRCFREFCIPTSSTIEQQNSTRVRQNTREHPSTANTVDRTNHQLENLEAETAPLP

## CC(C)(NC(=O)C1=C(O)[C@@H]2Oc3c(O)ccc4c3[C@@]23CCN(CC2CC2)[C@H](C4)[C@]3(O)C1)c1nc(-c2ccccc2)no1 [naldemedine]
[1]
  Antagonist activity (nmol L^-1) / κ: 0.49 ± 0.02 nmol/L
[2]
  EC50: > 10000 nM
[3]
  Ki: 0.34 ± 0.03 nM
[4]
  Ki: 0.94 nM
[5]
  EC50: > 10000 nM
[6]
  EC50: > 10000 nM
[7]
  Ki: 0.96 ± 0.06 nM
[8]
  EC50: > 10000 nM
[9]
  EC50: > 10000 nM
[10]
  IC50: 12.2 ± 0.57 nM
[11]
  Ki: 1.4 ± 0.24 nM
[12]
  EC50: > 10000 nM
[13]
  Antagonist activity (nmol L^-1) / μ: 0.56 ± 0.02 nmol/L
[14]
  Antagonist activity (nmol L^-1) / δ: 0.27 ± 0.03 nmol/L
[15]
  Antagonist activity (nmol L^-1) / κ: 0.44 nmol/L
[16]
  Ki: 0.43 ± 0.08 nM
[17]
  Antagonist activity (nmol L^-1) / δ: 0.22 ± 0.02 nmol/L
[18]
  Antagonist activity (nmol L^-1) / μ: 0.50 ± 0.05 nmol/L
